# From PubChem BioAssay
# Hits are enriched below; roughly 1.4% of the tested compounds scored in any of these assays.
# KLK5 inh = blocks human kallikrein 5 protease activity; Q9Y337; recombinant hK5, fluorogenic AMC substrate cleavage; inhibition, % at 5 µM; 210,000 tested, 0.59% active; AID 873;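 active = inhibition of 40% or more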;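 also: 0% = enzyme controls without compound and 100% = no-enzyme blanks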
# Target sequence (Q9Y337 67-293 limits assumed): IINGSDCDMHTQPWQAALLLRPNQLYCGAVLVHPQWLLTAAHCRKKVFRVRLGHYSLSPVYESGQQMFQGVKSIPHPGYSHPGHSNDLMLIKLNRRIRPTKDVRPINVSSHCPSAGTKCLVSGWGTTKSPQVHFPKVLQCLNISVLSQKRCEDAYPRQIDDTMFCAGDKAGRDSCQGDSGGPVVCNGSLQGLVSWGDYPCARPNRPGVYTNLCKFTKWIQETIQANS
# Thrombin inh = blocks human thrombin protease activity. P00734. alpha-thrombin, Boc-VPR-AMC fluorogenic substrate cleavage. inhibition, % at 5 µM. 220,000 tested, 0.26% active;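 active = inhibition at or above 40%; inactive = inhibition below 40%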;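 also: 0% = enzyme with no compound and 100% = wells without enzyme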
#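 Assay system: human alpha-thrombin enzyme. Reagent: Boc-VPR-AMC substrate, 15 µM final. Compound dosing: one concentration per compound, 5 µM, with 0.2% DMSO. Incubation: room-temperature reaction. Technique: AMC fluorescence, 355/460 nm. Measure: % inhibition relative to enzyme controls and enzyme-free blanks.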
# Calpain2 inh = calpain II (pig) inhibition; purified calpain II, fluorogenic peptide substrate, 30 min; inhibition, % at 16 µM; 220,000 tested, 0.37% active;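 active = inhibition above about 50%, limit read from the data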
# FXIa inh 1536 = factor XIa (human) inhibition | P03951 | purified FXIa, Boc-Glu-Ala-Arg-AMC fluorogenic substrate | inhibition, % at 5 µM | 220,000 tested, 0.14% active;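 active = inhibition of at least 40%; inactive = inhibition below 40%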;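 also: fluorescence of freed AMC excited at 355 nm; 0% = enzyme without compound and 100% = no enzyme blank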
# FXIIa inh 1536 = inhibitors of human coagulation factor XIIa | P00748 | purified FXIIa, Boc-QGR-AMC fluorogenic substrate, 2 h | inhibition, % at 5 µM | 220,000 tested, 0.3% active; in the data active = inhibition above about 40%;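 also: 0% = enzyme with no compound and 100% = blank without enzyme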
# Numbers without * were called inactive; . = no result shown.
SMILES,KLK5 inh,Thrombin inh,Calpain2 inh,FXIa inh 1536,FXIIa inh 1536
CCOC(=O)N1CCC(NC(=O)C(CC(C)C)NC(=O)C2CCCCC2)CC1 (stereo unspecified),-13.2,-0.1,0.1,-1.3,11.9
CC1(/[N+]([O-])=C/c2ccccc2F)CCCCC1=O (stereo unspecified),1.6,-4.1,-21.4,0.3,11.2
CCOC(=O)N1CCN(c2ccc(Cl)c(Cl)c2)CC1,-17.1,-0.1,17.6,26.5,10.4
CCCCNC(=O)CCn1c(=O)c2ccccc2n(Cc2ccc(F)cc2)c1=O,-14.7,-6.8,1.1,5.9,11.3
CCN(CC)c1ccc(C(=O)NC(=S)Nc2cc(S(=O)(=O)N3CCOCC3)ccc2-n2cncn2)cc1,-12.6,-5.6,57.9*,4.0,3.1
O=C(Cc1ccccc1)Nc1ccc(N2CCN(Cc3ccccc3F)CC2)cc1,3.4,-1.3,10.9,2.6,1.4
O=C(c1cccc2ccccc12)C1CCCN(C(=O)c2ccc(N3CCOCC3)cc2)C1 (stereo unspecified),0.3,-4.3,-36.7,-2.9,8.8
O=C(Cn1c(=O)oc2ccccc21)N1CCOCC1,-3.4,-8.2,-8.9,-3.4,5.9
NC(=O)c1c(N)sc2c1CCC2,17.3,20.2,5.5,8.0,41.2*
NC(=O)c1ccsc1NC(=O)CSc1nnc(Nc2ccccc2)s1,-8.1,-1.4,-55.5,-2.2,3.5
CCC(C)NC(=O)CSc1ncnc2sccc12 (stereo unspecified),18.5,25.9,19.0,31.4,40.3*
CCc1nnc(NC(=O)c2ccc(NC(=O)C(C)C)cc2)s1,0.4,2.1,-9.7,43.3*,3.6
Cc1c(Cl)c([N+](=O)[O-])nn1CC(=O)N1CCN(Cc2ccccc2)CC1,9.0,3.7,-3.0,-4.8,0.0
CCOc1cc(/C=N/NC(=O)c2ccncc2)ccc1OS(C)(=O)=O,-14.7,-6.2,105.6*,6.7,13.3
CCN1C/C(=C/c2cccc([N+](=O)[O-])c2)C(=O)/C(=C/c2cccc([N+](=O)[O-])c2)C1,-11.2,2.6,-78.3,5.4,11.8
CCN1CCN(c2cc(C(C)(C)C)nc3c(-c4ccccc4)c(C)nn23)CC1,46.7*,13.0,-29.1,-0.2,1.7
COc1cc(NS(=O)(=O)c2ccc(NC(=S)NC(=O)c3sc4ccccc4c3Cl)cc2)nc(OC)n1,-26.1,-0.9,58.1*,9.4,14.5
COc1ccc(NC(=O)c2cccnc2N2CCCC2)cc1,59.0*,24.8,10.1,2.1,3.7
COCCCNC(=S)NNC(=O)c1ccc(S(=O)(=O)N2CCC(C)CC2)cc1,-2.8,.,-10.7,1.8,5.0
Cn1c(NCCc2ccccc2)cc(=O)n(C)c1=O,2.6,-1.6,9.6,-1.6,77.1*
O=C(O)c1ccc(CSc2nnc(-c3ccncc3)n2CC2CCCO2)cc1 (stereo unspecified),15.9,1.0,17.4,-3.1,10.8
CCOc1ccc2nc(N(CCN(CC)CC)C(=O)c3cccc([N+](=O)[O-])c3)sc2c1,0.5,-7.2,-12.3,-4.8,7.2
CCCCC(=O)Nc1ccc(C(=O)Nc2ccc(S(=O)(=O)Nc3ccc(C)cc3)cc2)cc1,-9.8,-11.7,3.1,-0.5,5.5
O=C(Nc1ncnc2sc3c(c12)CCCCC3)c1ccc(F)cc1,6.4,-1.7,23.1,13.5,47.4*
O=C(OCc1nnc(-c2ccccc2)o1)c1ccc2c(c1)OCO2,-10.9,-0.5,72.4*,7.6,15.8
SMILES,KLK5 inh,Thrombin inh,Calpain2 inh,FXIa inh 1536,FXIIa inh 1536
CN(C)c1cccc(C(=O)n2cc(C(=O)c3cc(F)ccc3O)cn2)c1,32.0,15.8,-34.3,4.4,41.4*
COc1cccc(NC(=O)CN2CCN(S(=O)(=O)c3ccc(C(C)C)cc3)CC2)c1,-8.5,0.2,8.4,7.2,13.9
C/C=C(\C)C(=O)OC1c2c(ccc3ccc(=O)oc23)OC(C)(C)C1OC(C)=O (stereo unspecified),-3.4,-5.3,-5.5,45.4*,38.7
CN(C)c1ccc(NC(=O)c2ccc(Cn3cc([N+](=O)[O-])cn3)cc2)cc1,-0.6,96.8*,-24.6,-2.7,5.8
O=C(Cc1c(Cl)cccc1Cl)OCC(=O)N1CCN(C(=O)c2ccco2)CC1,14.2,-4.2,9.2,1.1,9.3
CCCCOC(=O)Sc1nc2ccccc2o1,-50.1,46.3*,-26.0,2.2,12.8
O=C(Cn1c(-c2ccccn2)nc2ccccc21)N/N=C/c1cccnc1,113.0*,13.3,2.8,47.7*,30.5
CS(=O)(=O)N1CCN(c2ccc([N+](=O)[O-])c(NCc3cccnc3)c2)CC1,1.4,-2.2,-15.6,-1.8,11.4
